How the values were obtained:
Dihydrofolate reductase = target: T1, Dihydrofolate reductase (Mus musculus, UniProt P00375); assay: Inhibitory activity against dihydrofolate reductase (DHFR) of L-1210 cells; assay type: cell-based
T1 sequence (P00375 whole entry): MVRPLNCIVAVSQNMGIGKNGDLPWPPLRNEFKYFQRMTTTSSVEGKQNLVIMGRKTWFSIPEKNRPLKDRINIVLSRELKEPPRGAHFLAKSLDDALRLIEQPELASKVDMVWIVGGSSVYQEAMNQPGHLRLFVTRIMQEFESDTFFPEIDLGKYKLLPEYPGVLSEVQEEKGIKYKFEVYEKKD

L1210 = assay: Inhibition of cell growth of murine L-1210 cells; assay type: functional, cell-based; conditions: Mus musculus
HL-60 [1] = assay: Median-effective concentration for inhibition of human HL-60 cell growth at 24 h; assay type: functional; conditions: HL-60, 24 h, read-out: ED50 (the source's name)
Procedure, shortened: (§1)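 HL-60 cells exposed to five concentrations of each compound for up to 72 h, with viable cells counted by trypan blue exclusion. ED50 at 24, 48 or 72 h derived by median-effect equation and plot. Where dose-effect curves were shallow, values were assigned with < or << marks.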

HL-60 [2] = assay: Inhibition of [6-3H]-dUrd incorporation into DNA in HL-60 cells; assay type: functional; conditions: Homo sapiens, read-out: ED50 (the source's name)
Procedure, shortened: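 HL-60 cells preincubated with compound for 40 min, then given [6-3H]dUrd (0.05 μM, 1 μCi/mL) for 30 min at 37 °C, and label incorporated into DNA measured. Five compound concentrations were used, with ED50 from the median-effect equation and plot. For shallow curves, values were given as < or <<.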

HL-60 [3] = assay: Median-effective concentration for inhibition of human HL-60 cell growth at 72 h; assay type: functional; conditions: HL-60, 72 h, read-out: ED50 (the source's name); procedure, shortened: as §1
HL-60 [4] = assay: Compound was evaluated for inhibition of human HL-60 cell growth at 1 (uM) at 72 hr; assay type: functional
Procedure, shortened: (§2)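 HL-60 cells exposed to compound for up to 72 h. Viable cells counted by trypan blue exclusion, with percent growth inhibition read at 1 μM after 24, 48 or 72 h.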

HL-60 [5] = assay: Median-effective concentration for inhibition of human HL-60 cell growth at 48 h; assay type: functional; conditions: HL-60, 48 h, read-out: ED50 (the source's name); procedure, shortened: as §1
HL-60 [6] = assay: Compound was evaluated for inhibition of human HL-60 cell growth at 1 (uM) at 48 hr; assay type: functional; procedure, shortened: as §2
HL-60 [7] = assay: Compound was evaluated for inhibition of human HL-60 cell growth at 1 (uM) at 24 hr; assay type: functional; procedure, shortened: as §2

Row | Structure (SMILES) | Ki (Dihydrofolate reductase) [pM] | IC50 (L1210) [µM] | EC50 (HL-60 [1]) [µM] | EC50 (HL-60 [2]) [µM] | EC50 (HL-60 [3]) [µM] | EC50 (HL-60 [5]) [µM] | Inhibition (HL-60 [4]) [%] | Inhibition (HL-60 [6]) [%] | Inhibition (HL-60 [7]) [%]
1 | Nc1nc(N)c2cc(CNc3ccc(C(=O)NC(CCC(=O)O)C(=O)O)cc3)c(-c3ccccc3)nc2n1 (stereo unspecified) | > 4 | 16.9 |  |  |  |  |  |  | 
2 | Nc1nc(N)c2cc(CNc3ccc(C(=O)NC(CCC(=O)O)C(=O)O)cc3)cnc2n1 (stereo unspecified) |  | 0.02 |  |  |  |  |  |  | 
3 | Cc1nc2nc(N)nc(N)c2c(C)c1CNc1ccc(C(=O)NC(CCC(=O)O)C(=O)O)cc1 (stereo unspecified) | 2.01 | 0.125 | 42 | 568 | 0.59 | 8.2 | 50.8 | 19.8 | 10.3
4 | Cc1c(CNc2ccc(C(=O)NC(CCC(=O)O)C(=O)O)cc2)cnc2nc(N)nc(N)c12 (stereo unspecified) |  | 0.00011 | 2290 | < 4 | < 0.001 | 0.15 | 92.2 | 61.1 | 25.2
5 | Cc1nc2nc(N)nc(N)c2cc1CNc1ccc(C(=O)NC(CCC(=O)O)C(=O)O)cc1 (stereo unspecified) | > 4 | 0.08 | 144 | 123 | 0.011 | 2 | 77.6 | 32.5 | 4.7
6 | CN(Cc1cnc2nc(N)nc(N)c2n1)c1ccc(C(=O)N[C@@H](CCC(=O)O)C(=O)O)cc1 [METHOTREXATE] |  | 0.0045 | 609 | 0.1 | < 0.05 | < 0.05 | 87.7 | 64 | 34.2

The next lines start with results.

Row | Ki (Dihydrofolate reductase) [pM] | IC50 (L1210) [µM] | EC50 (HL-60 [1]) [µM] | EC50 (HL-60 [2]) [µM] | EC50 (HL-60 [3]) [µM] | EC50 (HL-60 [5]) [µM] | Structure (SMILES) | Inhibition (HL-60 [4]) [%] | Inhibition (HL-60 [6]) [%] | Inhibition (HL-60 [7]) [%]
7 | > 4 | 18.9 |  |  |  |  | Cc1nc2nc(N)nc(N)c2c(-c2ccccc2)c1CNc1ccc(C(=O)NC(CCC(=O)O)C(=O)O)cc1 (stereo unspecified) |  |  | 
8 | > 4 | 18.9 |  |  |  |  | Cc1c(CNc2ccc(C(=O)NC(CCC(=O)O)C(=O)O)cc2)c(-c2ccccc2)nc2nc(N)nc(N)c12 (stereo unspecified) |  |  | 

Source: ChEMBL document CHEMBL1124134, “Chemical synthesis and biological activities of 5-deazaaminopterin analogues bearing substituent(s) at the 5- and/or 7-position(s)” (J Med Chem, 1988)
